Published values from different studies.
Protocols differ between the studies behind these lines.
Target: Serine/threonine-protein kinase PAK 5 (PAK5, Homo sapiens, UniProt Q9P286)

`CCCOc1ccc(OC)c(F)c1C(=O)c1ccc(C(=O)N[C@@H]2CNC[C@H]2NC(=O)c2ccc3[nH]ncc3c2)cc1` gave a remaining activity of 85% (enzyme activity, inhibitor; 10 µM).
`O=C(Nc1cnn(-c2csc(C(=O)NC3COC3)c2)c1)Nc1ccccc1Cl` gave a remaining activity of 92.1% (enzyme activity, inhibitor; 5 µM).
The remaining activity of `Nc1nc(NC2CCCCC2)sc1C(=O)c1ccccc1` is reported as 103% (enzyme activity, inhibitor; 10 µM).
`N#Cc1ccc(Nc2ccc3[nH]c(=O)[nH]c3c2)c(Cl)c1` gave a remaining binding of 100% (cell-free assay, competition with immobilised ligand; 1 µM).
`COc1cc2ncnc(Nc3ccc(Oc4ccccc4)c(C)c3C)c2cc1OC` has an inhibition of 3% (enzyme activity, inhibitor; 1 µM).
`CC(C)(C)c1nc(-c2cccc(NS(=O)(=O)c3c(F)cccc3F)c2F)c(-c2ccnc(N)n2)s1` gave a remaining activity of 78% (enzyme activity, inhibitor, radiometric; 1 µM).
For `CCS(=O)(=O)c1cc2cc(C[C@](O)(CC(C)(C)c3ccc(F)cc3C(N)=O)C(F)(F)F)[nH]c2cn1`, the remaining binding was 100% (cell-free assay, competition with immobilised ligand; 1 µM).
`CCN(CC)CCNC(=O)c1c(C)[nH]c(/C=C2\C(=O)Nc3ccc(F)cc32)c1C` has an inhibition of -4% (enzyme activity, inhibitor; 0.3 µM).
`CN1CCN(c2cnc3c(C4CCN(C(=O)c5ccc(OC(F)(F)F)cc5N)CC4)ncnc3c2)CC1` has a remaining binding of 100% (cell-free assay, competition with immobilised ligand; 1 µM).
`FC(F)c1nc2ccccc2n1-c1nc(N2CCOCC2)nc(N2CCOCC2)n1` gave a remaining activity of 84% (enzyme activity, inhibitor; 10 µM).
For `COc1cc(/C=C/C(=O)CC(=O)/C=C/c2ccc(O)c(OC)c2)ccc1O`, the activity vs control was 108% (enzyme activity, inhibitor; 1 µM).
`CC(C)(O)[C@H]1CC[C@H](Nc2ccc3ncc(-c4cccc(C(F)(F)F)c4)n3n2)CC1` has a remaining activity of 98.1% (enzyme activity, inhibitor; 1 µM).
For `FC(F)(F)c1ccc2c(c1)nc(-c1cccnc1)n2C1CC1`, the remaining binding was 100% (cell-free assay, competition with immobilised ligand; 1 µM).
For `N#CCCc1ccc2c(c1)-c1[nH]c3ccc([N+](=O)[O-])cc3c1CC(=O)N2`, the remaining signal was 60.3% (cell-free assay; 0.5 µM).
The remaining binding of `CN(C)c1nccc(-c2cnc3ncccn23)n1` is reported as 78% (binding; 1 µM).
`Cc1ccc(NC(=O)c2ccc(C)c(C(F)(F)F)c2)cc1C#Cc1nn(C2CCC(O)CC2)c2ncnc(N)c12` (centres unmarked) has a remaining signal of 89% (cell-free assay; 10 µM).
The remaining binding of `O=C(O)[C@H]1[C@H](Cn2nnc3ccccc3c2=O)CC[C@@H]1C(=O)c1ccc(OCCC2CCOCC2)cc1` is reported as 98% (cell-free assay, competition with immobilised ligand; 1 µM).
`CCOc1cc(-c2nncn2C)ccc1Nc1ncc2cc(C)nc(NCC(C)(C)C)c2n1` gave an inhibition of less than 15% (enzyme activity, inhibitor, FRET; 1 µM).
`O=C1NC(c2ccccn2)Sc2ccccc21` (centres unmarked) gave a remaining binding of 94% (cell-free assay, competition with immobilised ligand; 1 µM).
`Nc1nc(Nc2ccc(S(N)(=O)=O)cc2)nn1C(=O)c1c(F)cccc1F` has a remaining signal of 85.4% (cell-free assay; 0.5 µM).
